Reference: ChEMBL document CHEMBL3580574, “Design, Synthesis, and Biological Evaluation of Hexacyclic Tetracyclines as Potent, Broad Spectrum Antibacterial Agents” (J Med Chem, 2015)
Converted amounts (≈) assume the structure as drawn.

Columns and labels:
Assay type in all cases: functional
[1] = tested on: Stenotrophomonas maltophilia; test: Antibacterial activity against Stenotrophomonas maltophilia 256 assessed as bacterial growth inhibition by susceptibility testing assay
Outline: (§1)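 Medium supplemented with lysed horse blood where appropriate. Compound stocks prepared and serially diluted in sterile deionized water. Runs were accepted against QC ranges for comparator antibiotics and ATCC QC strains.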

Pseudomonas aeruginosa = test: Antibacterial activity against Pseudomonas aeruginosa 555 BAA-47 assessed as bacterial growth inhibition by susceptibility testing assay; details: Pseudomonas aeruginosa, 555 BAA-47; read-out: MIC
Outline: as §1, with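 “Broth microdilution MIC per CLSI in cation-adjusted Mueller Hinton broth, made fresh and held at 4 °C before testing. Medium” for “Medium”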

Escherichia coli [2] = test: Antibacterial activity against tet(A) tetracycline-resistant Escherichia coli 155 assessed as bacterial growth inhibition by susceptibility testing assay; details: Escherichia coli, 155; read-out: MIC
Outline: (§2)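 Broth microdilution MIC per CLSI in 96-well plates; compound stocks prepared and serially diluted in sterile deionized water; cation-adjusted Mueller Hinton broth prepared fresh and held at 4 °C before testing, supplemented with lysed horse blood as appropriate; runs accepted when comparator antibiotics fell within QC ranges for appropriate ATCC quality control strains.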

Staphylococcus aureus [3] = test: Antibacterial activity against methicillin-resistant, tet(M) tetracycline-resistant Staphylococcus aureus 161 assessed as bacterial growth inhibition by susceptibility testing assay; outline: as §2
Staphylococcus aureus [4] = test: Antibacterial activity against tet(K) tetracycline-resistant Staphylococcus aureus 158 assessed as bacterial growth inhibition by susceptibility testing assay; details: Staphylococcus aureus, 158; read-out: MIC
Escherichia coli [5] = test: Antibacterial activity against Escherichia coli 107 ATCC 25922 assessed as bacterial growth inhibition by susceptibility testing assay
Outline: as §1, with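 “Broth microdilution MIC per CLSI in cation-adjusted Mueller Hinton broth, made fresh and held at 4 °C before testing. Medium” for “Medium”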

Enterococcus faecium = test: Antibacterial activity against tet(M) tetracycline-resistant Enterococcus faecium 404 assessed as bacterial growth inhibition by susceptibility testing assay
Enterobacter cloacae = test: Antibacterial activity against tet(A) tetracycline-resistant Enterobacter cloacae 603 assessed as bacterial growth inhibition by susceptibility testing assay; outline: as §2
Burkholderia cenocepacia = test: Antibacterial activity against Burkholderia cenocepacia 240 assessed as bacterial growth inhibition by susceptibility testing assay; outline: as §1
Enterococcus faecalis = test: Antibacterial activity against tet(M) tetracycline-resistant Enterococcus faecalis 327 assessed as bacterial growth inhibition by susceptibility testing assay; outline: as §2
Streptococcus pneumoniae = test: Antibacterial activity against tet(M) tetracycline-resistant Streptococcus pneumoniae 160 assessed as bacterial growth inhibition by susceptibility testing assay
Klebsiella pneumoniae = test: Antibacterial activity against Klebsiella pneumoniae 457 harboring CTX-M-15 gene assessed as bacterial growth inhibition by susceptibility testing assay; details: Klebsiella pneumoniae, 457; read-out: MIC; outline: as §2
Acinetobacter baumannii = test: Antibacterial activity against tet(B) tetracycline-resistant Acinetobacter baumannii 250 assessed as bacterial growth inhibition by susceptibility testing assay; outline: as §2
Staphylococcus aureus [6] = test: Antibacterial activity against Staphylococcus aureus 101 ATCC 29213 assessed as bacterial growth inhibition by susceptibility testing assay; details: Staphylococcus aureus, 101 ATCC 29213; read-out: MIC
Outline: as §1, with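 “Broth microdilution MIC per CLSI in cation-adjusted Mueller Hinton broth, made fresh and held at 4 °C before testing. Medium” for “Medium”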

Proteus mirabilis = test: Antibacterial activity against Proteus mirabilis 385 assessed as bacterial growth inhibition by susceptibility testing assay
Outline: as §1, with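 “Broth microdilution MIC per CLSI in cation-adjusted Mueller Hinton broth, made fresh and held at 4 °C before testing. Medium” for “Medium”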

[7] = Stenotrophomonas maltophilia, 256, read-out: MIC
[8] = Staphylococcus aureus, 161, read-out: MIC
[9] = Escherichia coli, 107 ATCC 25922, read-out: MIC
[10] = Enterococcus faecium, 404, read-out: MIC
[11] = Enterobacter cloacae, 603, read-out: MIC
[12] = Burkholderia cenocepacia, 240, read-out: MIC
[13] = Enterococcus faecalis, 327, read-out: MIC
[14] = Streptococcus pneumoniae, 160, read-out: MIC
[15] = Acinetobacter baumannii, 250, read-out: MIC
[16] = Proteus mirabilis, 385, read-out: MIC

SMILES	MIC [1, 7] [µg/mL]	MIC (Pseudomonas aeruginosa) [µg/mL]	MIC (Escherichia coli [2]) [µg/mL]	MIC (Staphylococcus aureus [3]; [8]) [µg/mL]	MIC (Staphylococcus aureus [4]) [µg/mL]	MIC (Escherichia coli [5]; [9]) [µg/mL]	MIC (Enterococcus faecium; [10]) [µg/mL]	MIC (Enterobacter cloacae; [11]) [µg/mL]	MIC (Burkholderia cenocepacia; [12]) [µg/mL]	MIC (Enterococcus faecalis; [13]) [µg/mL]	MIC (Streptococcus pneumoniae; [14]) [µg/mL]	MIC (Klebsiella pneumoniae) [µg/mL]	MIC (Acinetobacter baumannii; [15]) [µg/mL]	MIC (Staphylococcus aureus [6]) [µg/mL]	MIC (Proteus mirabilis; [16]) [µg/mL]	other results
CN(C)[C@@H]1C(O)=C(C(N)=O)C(=O)[C@@]2(O)C(O)=C3C(=O)c4c(O)c5c(c(OC(F)(F)F)c4C[C@H]3C[C@@H]12)[C@@H]1[C@@H](CCN1C)CN5	0.25 (≈ 0.411 µM)	8 (≈ 13.1 µM)	0.0312 (≈ 0.0513 µM)	0.125 (≈ 0.205 µM)	≤ 0.0156	≤ 0.0156	≤ 0.0156	0.5 (≈ 0.822 µM)	8 (≈ 13.1 µM)	0.0312 (≈ 0.0513 µM)	≤ 0.0156	0.5 (≈ 0.822 µM)	1 (≈ 1.64 µM)	0.0625 (≈ 0.103 µM)	2 (≈ 3.29 µM)	–
CN(C)[C@@H]1C(O)=C(C(N)=O)C(=O)[C@@]2(O)C(O)=C3C(=O)c4c(O)c5c(c(OC(F)(F)F)c4C[C@H]3C[C@@H]12)[C@@H]1[C@H](CN5)CC2COCCN21 (stereo not given in full)	16 (≈ 24.6 µM)	> 32	16 (≈ 24.6 µM)	4 (≈ 6.15 µM)	0.5 (≈ 0.769 µM)	4 (≈ 6.15 µM)	0.25 (≈ 0.384 µM)	> 32	> 32	0.5 (≈ 0.769 µM)	0.0625 (≈ 0.0961 µM)	> 32	16 (≈ 24.6 µM)	2 (≈ 3.07 µM)	> 32	–
CN(C)[C@@H]1C(O)=C(C(N)=O)C(=O)[C@@]2(O)C(O)=C3C(=O)c4c(O)c5c(c(F)c4C[C@H]3C[C@@H]12)[C@@H]1[C@@H](CCN1C)CN5 (stereo in doubt; 10b)	–	8 (≈ 14.7 µM)	1 (≈ 1.84 µM)	–	0.125 (≈ 0.23 µM)	–	–	–	–	–	–	1 (≈ 1.84 µM)	–	0.5 (≈ 0.922 µM)	–	MIC [1]: 4 µg/mL (≈ 7.37 µM); MIC (Staphylococcus aureus [3]): 4 µg/mL (≈ 7.37 µM); MIC (Escherichia coli [5]): 0.25 µg/mL (≈ 0.461 µM); MIC (Enterococcus faecium): 1 µg/mL (≈ 1.84 µM); MIC (Enterobacter cloacae): 2 µg/mL (≈ 3.69 µM); MIC (Burkholderia cenocepacia): 32 µg/mL (≈ 59 µM); MIC (Enterococcus faecalis): 4 µg/mL (≈ 7.37 µM); MIC (Streptococcus pneumoniae): 0.125 µg/mL (≈ 0.23 µM); MIC (Acinetobacter baumannii): 8 µg/mL (≈ 14.7 µM); MIC (Proteus mirabilis): 2 µg/mL (≈ 3.69 µM)
CN(C)[C@@H]1C(O)=C(C(N)=O)C(=O)[C@@]2(O)C(O)=C3C(=O)c4c(O)c5c(c(OC(F)(F)F)c4C[C@H]3C[C@@H]12)C1NCCC1CN5 (mixture of isomers)	16	32	2	2	0.25	0.5	0.25	8	> 32	0.5	0.25	2	> 32	0.5	4	–
CN(C)[C@@H]1C(O)=C(C(N)=O)C(=O)[C@@]2(O)C(O)=C3C(=O)c4c(O)c5c(c(F)c4C[C@H]3C[C@@H]12)[C@@H]1[C@@H](CCN1CCO)CN5	32 (≈ 55.9 µM)	32 (≈ 55.9 µM)	16 (≈ 27.9 µM)	4 (≈ 6.99 µM)	0.25 (≈ 0.437 µM)	1 (≈ 1.75 µM)	1 (≈ 1.75 µM)	16 (≈ 27.9 µM)	> 32	1 (≈ 1.75 µM)	0.125 (≈ 0.218 µM)	4 (≈ 6.99 µM)	> 32	2 (≈ 3.49 µM)	8 (≈ 14 µM)	–
CCN1CC[C@H]2CNc3c(O)c4c(c(F)c3[C@H]21)C[C@H]1C[C@H]2[C@H](N(C)C)C(O)=C(C(N)=O)C(=O)[C@@]2(O)C(O)=C1C4=O	1 (≈ 1.8 µM)	8 (≈ 14.4 µM)	0.25 (≈ 0.449 µM)	0.5 (≈ 0.898 µM)	0.0625 (≈ 0.112 µM)	0.0625 (≈ 0.112 µM)	0.0625 (≈ 0.112 µM)	0.5 (≈ 0.898 µM)	16 (≈ 28.7 µM)	0.125 (≈ 0.225 µM)	≤ 0.0156	1 (≈ 1.8 µM)	2 (≈ 3.59 µM)	0.25 (≈ 0.449 µM)	1 (≈ 1.8 µM)	–
CN(C)[C@@H]1C(O)=C(C(N)=O)C(=O)[C@@]2(O)C(O)=C3C(=O)c4c(O)c5c(c(OC(F)(F)F)c4C[C@H]3C[C@@H]12)[C@@H]1[C@H](CN5)CC2CCCN21 (stereo not given in full)	4 (≈ 6.3 µM)	8 (≈ 12.6 µM)	0.25 (≈ 0.394 µM)	1 (≈ 1.58 µM)	0.0625 (≈ 0.0985 µM)	0.0625 (≈ 0.0985 µM)	0.0625 (≈ 0.0985 µM)	4 (≈ 6.3 µM)	32 (≈ 50.4 µM)	0.125 (≈ 0.197 µM)	≤ 0.0156	2 (≈ 3.15 µM)	16 (≈ 25.2 µM)	0.25 (≈ 0.394 µM)	4 (≈ 6.3 µM)	–
CN(C)[C@@H]1C(O)=C(C(N)=O)C(=O)[C@@]2(O)C(O)=C3C(=O)c4c(O)c5c(c(F)c4C[C@H]3C[C@@H]12)[C@H]1NCC[C@@]1(C)CN5	32 (≈ 59 µM)	32 (≈ 59 µM)	16 (≈ 29.5 µM)	16 (≈ 29.5 µM)	1 (≈ 1.84 µM)	0.5 (≈ 0.922 µM)	1 (≈ 1.84 µM)	16 (≈ 29.5 µM)	> 32	4 (≈ 7.37 µM)	0.25 (≈ 0.461 µM)	4 (≈ 7.37 µM)	> 32	4 (≈ 7.37 µM)	4 (≈ 7.37 µM)	–
CN(C)[C@@H]1C(O)=C(C(N)=O)C(=O)[C@@]2(O)C(O)=C3C(=O)c4c(O)c5c(c(F)c4C[C@H]3C[C@@H]12)C1NCCC1CN5 (mixture of isomers)	> 32	32	1	4	0.5	0.5	1	8	> 32	2	0.5	2	> 32	2	0.5	–
CCCN1CC[C@@]2(C)CNc3c(O)c4c(c(F)c3[C@@H]12)C[C@H]1C[C@H]2[C@H](N(C)C)C(O)=C(C(N)=O)C(=O)[C@@]2(O)C(O)=C1C4=O	4 (≈ 6.84 µM)	> 32	4 (≈ 6.84 µM)	8 (≈ 13.7 µM)	0.125 (≈ 0.214 µM)	1 (≈ 1.71 µM)	4 (≈ 6.84 µM)	16 (≈ 27.4 µM)	> 32	8 (≈ 13.7 µM)	0.5 (≈ 0.855 µM)	16 (≈ 27.4 µM)	16 (≈ 27.4 µM)	0.5 (≈ 0.855 µM)	32 (≈ 54.7 µM)	–
CN(C)[C@@H]1C(O)=C(C(N)=O)C(=O)[C@@]2(O)C(O)=C3C(=O)c4c(O)c5c(c(F)c4C[C@H]3C[C@@H]12)[C@@H]1[C@@H](CCN1CCNCC(F)F)CN5	4 (≈ 6.29 µM)	> 32	4 (≈ 6.29 µM)	1 (≈ 1.57 µM)	0.0312 (≈ 0.0491 µM)	0.25 (≈ 0.393 µM)	0.0625 (≈ 0.0983 µM)	8 (≈ 12.6 µM)	32 (≈ 50.3 µM)	0.125 (≈ 0.197 µM)	≤ 0.0156	4 (≈ 6.29 µM)	8 (≈ 12.6 µM)	0.5 (≈ 0.787 µM)	8 (≈ 12.6 µM)	–
CN(C)CCN1CC[C@H]2CNc3c(O)c4c(c(F)c3[C@H]21)C[C@H]1C[C@H]2[C@H](N(C)C)C(O)=C(C(N)=O)C(=O)[C@@]2(O)C(O)=C1C4=O	> 32	> 32	> 32	16 (≈ 26.7 µM)	1 (≈ 1.67 µM)	8 (≈ 13.3 µM)	4 (≈ 6.67 µM)	> 32	> 32	8 (≈ 13.3 µM)	1 (≈ 1.67 µM)	32 (≈ 53.4 µM)	> 32	4 (≈ 6.67 µM)	> 32	–
CN(C)[C@@H]1C(O)=C(C(N)=O)C(=O)[C@@]2(O)C(O)=C3C(=O)c4c(O)c5c(c(OC(F)(F)F)c4C[C@H]3C[C@@H]12)[C@@H]1[C@H](CN5)CC2CCCCN21 (stereo not given in full)	1 (≈ 1.54 µM)	16 (≈ 24.7 µM)	0.125 (≈ 0.193 µM)	0.25 (≈ 0.385 µM)	≤ 0.0156	≤ 0.0156	≤ 0.0156	4 (≈ 6.17 µM)	8 (≈ 12.3 µM)	0.0312 (≈ 0.0481 µM)	≤ 0.0156	4 (≈ 6.17 µM)	2 (≈ 3.08 µM)	0.0625 (≈ 0.0964 µM)	4 (≈ 6.17 µM)	–
CN(C)[C@@H]1C(O)=C(C(N)=O)C(=O)[C@@]2(O)C(O)=C3C(=O)c4c(O)cccc4[C@@](C)(O)[C@H]3C[C@@H]12 [TETRACYCLINE]	–	> 32	> 64	64 (≈ 144 µM)	–	1 (≈ 2.25 µM)	–	> 32	–	> 32	–	8 (≈ 18 µM)	> 32	0.125 (≈ 0.281 µM)	> 32	–
